Source: ChEMBL document CHEMBL2150940, “Mechanism-based design, synthesis and biological studies of N⁵-substituted tetrahydrofolate analogs as inhibitors of cobalamin-dependent methionine synthase and potential anticancer agents” (Eur J Med Chem, 2012)

Experiments:
KB = assay: Antiproliferative activity against human KB cells after 48 hrs; format: functional, cell-based
Method in brief: (§1)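 Cells kept in RPMI-1640 with 10% fetal bovine serum, penicillin (100 units mL⁻¹) and streptomycin at 37 °C in humidified 5% CO₂. Exponentially growing cells were exposed to a range of compound concentrations for 48 h. Growth inhibition was read by MTT and SRB assays. Values are means of three independent experiments.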

Methionine synthase = Methionine synthase (Homo sapiens, UniProt Q99707); assay: Inhibition of methionine synthase in human HL60 cells using L-homocysteine as substrate incubated for 3 hrs prior to substrate addition measured after 10 mins spectrophotometric analysis; format: cell-based, HL-60
Methionine synthase, sequence (Q99707 whole entry): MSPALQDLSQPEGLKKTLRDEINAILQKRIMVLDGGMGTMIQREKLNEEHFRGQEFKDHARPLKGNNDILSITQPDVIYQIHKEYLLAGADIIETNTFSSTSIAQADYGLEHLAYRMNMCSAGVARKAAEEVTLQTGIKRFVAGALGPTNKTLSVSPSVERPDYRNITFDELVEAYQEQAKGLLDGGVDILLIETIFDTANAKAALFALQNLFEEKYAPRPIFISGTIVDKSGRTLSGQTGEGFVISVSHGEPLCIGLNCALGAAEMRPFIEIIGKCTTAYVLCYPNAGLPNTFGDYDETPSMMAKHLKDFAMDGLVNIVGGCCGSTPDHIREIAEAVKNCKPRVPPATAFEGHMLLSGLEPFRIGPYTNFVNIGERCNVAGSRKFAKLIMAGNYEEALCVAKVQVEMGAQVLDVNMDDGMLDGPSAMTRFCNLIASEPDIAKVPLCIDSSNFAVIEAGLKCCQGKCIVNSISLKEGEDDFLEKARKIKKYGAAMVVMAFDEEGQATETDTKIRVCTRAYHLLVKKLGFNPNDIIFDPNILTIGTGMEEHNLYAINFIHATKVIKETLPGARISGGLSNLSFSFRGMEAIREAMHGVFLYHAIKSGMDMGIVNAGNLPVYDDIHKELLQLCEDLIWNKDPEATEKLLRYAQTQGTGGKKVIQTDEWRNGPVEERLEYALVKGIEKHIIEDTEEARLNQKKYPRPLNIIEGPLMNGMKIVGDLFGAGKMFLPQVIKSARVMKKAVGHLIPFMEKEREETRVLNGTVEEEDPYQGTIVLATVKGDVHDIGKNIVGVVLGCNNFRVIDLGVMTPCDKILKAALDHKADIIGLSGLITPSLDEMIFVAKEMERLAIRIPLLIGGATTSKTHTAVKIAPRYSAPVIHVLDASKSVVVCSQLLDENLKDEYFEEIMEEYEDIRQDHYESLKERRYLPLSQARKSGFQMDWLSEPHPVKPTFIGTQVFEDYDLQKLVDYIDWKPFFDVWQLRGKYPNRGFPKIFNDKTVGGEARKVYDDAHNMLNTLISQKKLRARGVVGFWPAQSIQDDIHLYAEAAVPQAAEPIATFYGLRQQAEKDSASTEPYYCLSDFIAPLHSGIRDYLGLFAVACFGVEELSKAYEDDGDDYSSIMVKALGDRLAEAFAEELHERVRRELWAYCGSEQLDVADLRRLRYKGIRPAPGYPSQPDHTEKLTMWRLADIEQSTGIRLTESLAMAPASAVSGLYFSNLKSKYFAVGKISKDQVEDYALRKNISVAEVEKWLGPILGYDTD
Method in brief: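 HL60 cells (1 × 10⁶/well) were serum-starved, then exposed 3 h to varied compound concentrations, lysed in HEPES pH 7.5 buffer and cleared at 4 °C. Lysate was mixed with potassium phosphate pH 7.2, DTT, 5-methyltetrahydrofolate, SAM and hydroxocobalamin (stock levels given) and preincubated 5 min at 37 °C. L-homocysteine started a 10 min 37 °C reaction. HCl/formic acid stop at 80 °C 10 min; A350 read.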

SK-OV-3 [1] = assay: Antiproliferative activity against human SKOV3 cells after 48 hrs; format: functional, cell-based; conditions: SK-OV-3, 48 h; method in brief: as §1
BGC-823 = assay: Antiproliferative activity against human BGC823 cells after 48 hrs; format: functional, cell-based; conditions: BGC-823, 48 h; method in brief: as §1
Dihydrofolate reductase = target: T1, Dihydrofolate reductase (Homo sapiens, UniProt P00374); assay: Inhibition of human recombinant DHFR using dihydrofolate as substrate by spectrophotometric analysis
T1 sequence (P00374 whole entry): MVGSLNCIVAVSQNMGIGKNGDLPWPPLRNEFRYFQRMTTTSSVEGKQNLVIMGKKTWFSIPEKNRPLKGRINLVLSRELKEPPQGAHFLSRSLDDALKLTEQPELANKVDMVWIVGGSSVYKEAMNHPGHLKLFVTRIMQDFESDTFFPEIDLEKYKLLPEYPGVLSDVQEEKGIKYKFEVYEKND
Method in brief: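 Recombinant human DHFR was followed spectrophotometrically in 0.1 mM dihydrofolate, 0.3 mM NADPH and 100 mM KCl, pH 7.5, at 32 °C.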

HeLa = assay: Antiproliferative activity against human HeLa cells after 48 hrs; format: functional, cell-based; method in brief: as §1
Bel-7402 = assay: Antiproliferative activity against human Bel7402 cells after 48 hrs; format: functional, cell-based; conditions: Bel-7402, 48 h; method in brief: as §1
SK-OV-3 [2] = assay: Ratio of MTX IC50 to compound IC50 for human SKOV3 cells; format: functional

SMILES | IC50 (KB) [µM] | IC50 (Methionine synthase) [µM] | IC50 (SK-OV-3 [1]) [µM] | IC50 (BGC-823) [µM] | IC50 (Dihydrofolate reductase) [µM] | IC50 (HeLa) [µM] | IC50 (Bel-7402) [µM] | Ratio IC50 (SK-OV-3 [2])
Nc1nc(N)c2c(n1)CCC1CN(c3ccc(C(=O)N[C@@H](CCC(=O)O)C(=O)O)cc3)CN21 (some centres undefined) | > 100 | 66.4 | 37.4 | 0.18 | 0.8 | 0.13 | 64.7 | 
C=CCN1c2c(N)nc(N)nc2CCC1CN(C)c1ccc(C(=O)N[C@@H](CCC(=O)O)C(=O)O)cc1 (some centres undefined) | > 100 | > 100 | 0.573 | 2.09 | 0.42 | 0.227 | 61.5 | 
C=CCN1c2c(N)nc(N)nc2CCC1CNc1ccc(C(=O)N[C@@H](CCC(=O)O)C(=O)O)cc1 (some centres undefined) | > 100 | 27.8 | 0.87 |  |  |  |  | 
CN(CC1CCc2nc(N)nc(N)c2N1C=O)c1ccc(C(=O)N[C@@H](CCC(=O)O)C(=O)O)cc1 (some centres undefined) | > 130 | 8.11 | > 100 | 6.9 | 0.032 | 6 | 65.2 | 
C=CCN1c2c(N)nc(N)nc2CCC1CNc1ccc(C(=O)N[C@@H](CCC(=O)O)C(=O)O)cc1Br (some centres undefined) | > 100 | 21 | > 100 |  |  |  |  | 
Nc1nc(N)c2c(n1)CCC(CNc1ccc(C(=O)N[C@@H](CCC(=O)O)C(=O)O)cc1Br)N2CC(Br)CBr (some centres undefined) | > 100 | 1.43 | 0.042 |  |  |  |  | 1.4
Nc1nc(N)c2c(n1)CCC(CNc1ccc(C(=O)N[C@@H](CCC(=O)O)C(=O)O)cc1)N2 (mixture of isomers) | > 100 | 87.9 | 0.24 |  |  |  |  | 
CN(CC1CCc2nc(N)nc(N)c2N1)c1ccc(C(=O)N[C@@H](CCC(=O)O)C(=O)O)cc1 (mixture of isomers) |  | > 100 |  |  | 0.033 |  |  | 

Now from value to compound, other results behind:

IC50 (KB) [µM] | IC50 (Methionine synthase) [µM] | IC50 (SK-OV-3 [1]) [µM] | IC50 (BGC-823) [µM] | IC50 (Dihydrofolate reductase) [µM] | IC50 (HeLa) [µM] | IC50 (Bel-7402) [µM] | SMILES | Ratio IC50 (SK-OV-3 [2])
6.72 | 15.9 | 50.2 |  |  |  |  | C=CCN(CC1CCc2nc(N)nc(N)c2N1CC=C)c1ccc(C(=O)N[C@@H](CCC(=O)O)C(=O)O)cc1 (some centres undefined) | 
2.7 | > 100 | 0.01 | 0.01 | 0.018 | 0.003 | 18.3 | Nc1nc(N)c2nc(CNc3ccc(C(=O)N[C@@H](CCC(=O)O)C(=O)O)cc3)ccc2n1 | 
0.336 | 55 | 0.45 | 0.289 | 1.07 | 0.434 | 0.325 | Cc1ccc(S(=O)(=O)N2c3c(N)nc(N)nc3CCC2CN(C)c2ccc(C(=O)N[C@@H](CCC(=O)O)C(=O)O)cc2)cc1 (some centres undefined) | 
20 | 1.73 | 34.6 | 27 | > 100 | 41.6 | 12.3 | CC(=O)N(CC1CCc2nc(N)nc(N)c2N1C=O)c1ccc(C(=O)N[C@@H](CCC(=O)O)C(=O)O)cc1 (some centres undefined) | 
31.1 | > 100 | > 100 | > 100 | 0.033 | > 100 | > 100 | CC(=O)N(CC1CCc2nc(N)nc(N)c2N1)c1ccc(C(=O)N[C@@H](CCC(=O)O)C(=O)O)cc1 (mixture of isomers) | 
20.9 |  | 0.06 |  |  |  |  | CN(Cc1cnc2nc(N)nc(N)c2n1)c1ccc(C(=O)N[C@@H](CCC(=O)O)C(=O)O)cc1 [METHOTREXATE] | 
